Assay results published in ChEMBL document CHEMBL4837264, “Rational Design, Optimization, and Biological Evaluation of Novel MEK4 Inhibitors against Pancreatic Adenocarcinoma” (ACS Med Chem Lett, 2021).
The source made the active and inactive calls. The rule behind the calls is not given here.

Key:
[1] = target: Serine/threonine-protein kinase B-raf (Homo sapiens) (UniProt P15056); experiment: Inhibition of wild type partial length human BRAF (S429 to E741) expressed in mammalian expression system at 10 uM measured by Kinomescan assay
Serine/threonine-protein kinase B-raf (Homo sapiens), sequence (P15056 whole entry): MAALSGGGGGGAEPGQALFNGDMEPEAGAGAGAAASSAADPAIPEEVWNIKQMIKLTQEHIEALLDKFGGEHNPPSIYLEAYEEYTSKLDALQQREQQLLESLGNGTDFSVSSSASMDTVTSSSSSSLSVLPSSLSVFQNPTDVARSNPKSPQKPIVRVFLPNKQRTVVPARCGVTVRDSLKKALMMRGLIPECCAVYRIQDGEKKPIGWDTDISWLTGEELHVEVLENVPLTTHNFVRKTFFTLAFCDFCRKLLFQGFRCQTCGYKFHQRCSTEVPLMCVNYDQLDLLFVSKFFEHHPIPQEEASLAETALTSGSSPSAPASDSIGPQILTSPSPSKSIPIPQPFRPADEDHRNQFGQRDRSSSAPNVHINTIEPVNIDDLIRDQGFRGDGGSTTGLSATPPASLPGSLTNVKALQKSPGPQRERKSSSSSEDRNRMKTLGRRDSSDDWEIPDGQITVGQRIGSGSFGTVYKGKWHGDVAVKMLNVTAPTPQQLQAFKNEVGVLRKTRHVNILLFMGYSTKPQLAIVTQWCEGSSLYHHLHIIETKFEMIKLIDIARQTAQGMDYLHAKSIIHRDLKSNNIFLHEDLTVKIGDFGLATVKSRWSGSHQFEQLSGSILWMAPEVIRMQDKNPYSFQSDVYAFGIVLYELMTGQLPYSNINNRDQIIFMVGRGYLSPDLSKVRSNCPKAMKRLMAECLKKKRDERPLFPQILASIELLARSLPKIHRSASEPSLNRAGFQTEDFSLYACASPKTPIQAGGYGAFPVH
Outline: (§1)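 Kinome-wide binding scan on the scanEDGE DiscoverX platform, covering 97 kinases, each tested at a single compound concentration of 10 μM.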

[2] = target: Mitogen-activated protein kinase 8 (Homo sapiens) (UniProt P45983); experiment: Inhibition of wild type full length human JNK1 (M1 to Q384 residues) expressed in mammalian expression system at 10 uM measured by Kinomescan assay; outline: as §1
[3] = target: RAF proto-oncogene serine/threonine-protein kinase (Homo sapiens) (UniProt P04049); experiment: Inhibition of wild type partial length human RAF(I330 to T640 residues) expressed in bacterial expression system at 10 uM measured by Kinomescan assay; outline: as §1
RAF proto-oncogene serine/threonine-protein kinase (Homo sapiens), sequence (P04049 whole entry, the tested form may be a part): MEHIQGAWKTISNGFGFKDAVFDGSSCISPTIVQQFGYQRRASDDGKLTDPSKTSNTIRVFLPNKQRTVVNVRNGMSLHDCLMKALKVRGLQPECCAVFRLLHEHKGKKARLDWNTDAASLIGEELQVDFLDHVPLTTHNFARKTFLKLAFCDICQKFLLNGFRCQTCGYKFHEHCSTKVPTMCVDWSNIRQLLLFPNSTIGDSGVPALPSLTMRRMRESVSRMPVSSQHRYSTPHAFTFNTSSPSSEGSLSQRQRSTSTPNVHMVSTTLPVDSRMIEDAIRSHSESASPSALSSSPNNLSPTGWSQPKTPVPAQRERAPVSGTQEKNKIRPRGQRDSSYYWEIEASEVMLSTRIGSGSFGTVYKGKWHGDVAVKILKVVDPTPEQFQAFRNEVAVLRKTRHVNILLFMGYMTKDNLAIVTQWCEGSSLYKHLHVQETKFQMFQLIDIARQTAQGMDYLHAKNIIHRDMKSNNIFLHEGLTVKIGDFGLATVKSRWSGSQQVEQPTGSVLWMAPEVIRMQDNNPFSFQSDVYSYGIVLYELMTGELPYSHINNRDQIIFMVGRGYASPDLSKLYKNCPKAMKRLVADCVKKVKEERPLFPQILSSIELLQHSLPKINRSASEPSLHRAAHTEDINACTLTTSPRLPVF

[4] = target: Dual specificity mitogen-activated protein kinase kinase 2 (Homo sapiens) (UniProt P36507); experiment: Inhibition of human MEK2 in human HEK293T cells assessed as reversal of anisomycin-induced decrease of p42/44 MAPK phosphorylation at 100 uM measured after 5 hrs by Western blot assay; type: cell-based
Dual specificity mitogen-activated protein kinase kinase 2 (Homo sapiens), sequence (P36507 whole entry, the tested form may be a part): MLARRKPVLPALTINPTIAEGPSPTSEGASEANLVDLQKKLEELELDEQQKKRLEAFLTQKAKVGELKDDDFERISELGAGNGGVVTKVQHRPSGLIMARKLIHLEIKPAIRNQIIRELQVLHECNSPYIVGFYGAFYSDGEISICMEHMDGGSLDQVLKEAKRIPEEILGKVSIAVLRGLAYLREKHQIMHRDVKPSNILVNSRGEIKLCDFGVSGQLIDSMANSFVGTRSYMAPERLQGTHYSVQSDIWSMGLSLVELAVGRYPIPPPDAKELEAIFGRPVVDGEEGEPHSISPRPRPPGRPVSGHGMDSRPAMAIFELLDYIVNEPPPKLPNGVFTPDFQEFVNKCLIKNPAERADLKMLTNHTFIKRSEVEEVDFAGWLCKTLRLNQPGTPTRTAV
Outline: (§2)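 HEK293T cells pretreated with anisomycin (3 μg/mL) for 45 min, then given inhibitor (100 μM) for 5 h. Phospho- and total p42/44 MAPK and p38 MAPK, plus MEK7, detected by Western blot with HSP90 as loading control. Blots representative of at least three biological replicates.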

[5] = target: T1, Dual specificity mitogen-activated protein kinase kinase 5 (Homo sapiens) (UniProt Q13163); experiment: Inhibition of human wild type partial length MEK5 (L98 to P448 residues) expressed in mammalian expression system at 1 uM measured by Kinomescan assay
T1 sequence (whole entry): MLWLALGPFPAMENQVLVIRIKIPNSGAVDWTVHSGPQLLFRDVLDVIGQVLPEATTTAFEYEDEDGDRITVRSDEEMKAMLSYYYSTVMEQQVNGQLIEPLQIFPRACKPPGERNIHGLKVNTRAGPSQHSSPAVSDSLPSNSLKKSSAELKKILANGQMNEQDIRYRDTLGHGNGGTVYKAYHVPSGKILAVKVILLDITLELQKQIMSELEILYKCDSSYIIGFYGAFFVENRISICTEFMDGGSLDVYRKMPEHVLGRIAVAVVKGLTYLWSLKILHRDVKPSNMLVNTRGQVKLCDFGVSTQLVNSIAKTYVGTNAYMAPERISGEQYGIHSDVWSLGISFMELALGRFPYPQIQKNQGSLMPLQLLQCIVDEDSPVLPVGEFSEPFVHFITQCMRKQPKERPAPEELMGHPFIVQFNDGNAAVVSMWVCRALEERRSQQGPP

MIA PaCa-2 [6] = experiment: Antiproliferative activity against human MIA PaCa-2 cells assessed as inhibition of cell proliferation measured after 72 hrs; type: functional, cell-based
Outline: (§3)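 Cells (~30,000; HEK293T, or pancreatic CD18 and MiaPaCa2) exposed to DMSO or a range of inhibitor doses for 72 h, then trypsinized and counted. Counts normalized to the DMSO control. Mean ± SD; three biological replicates; one-way ANOVA.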

[7] = target: T2, Dual specificity mitogen-activated protein kinase kinase 3 (Homo sapiens) (UniProt P46734); experiment: Inhibition of human wild type full length MEK3 (M1 to S318) expressed in mammalian expression system at 1 uM measured by Kinomescan assay
T2 sequence (whole entry): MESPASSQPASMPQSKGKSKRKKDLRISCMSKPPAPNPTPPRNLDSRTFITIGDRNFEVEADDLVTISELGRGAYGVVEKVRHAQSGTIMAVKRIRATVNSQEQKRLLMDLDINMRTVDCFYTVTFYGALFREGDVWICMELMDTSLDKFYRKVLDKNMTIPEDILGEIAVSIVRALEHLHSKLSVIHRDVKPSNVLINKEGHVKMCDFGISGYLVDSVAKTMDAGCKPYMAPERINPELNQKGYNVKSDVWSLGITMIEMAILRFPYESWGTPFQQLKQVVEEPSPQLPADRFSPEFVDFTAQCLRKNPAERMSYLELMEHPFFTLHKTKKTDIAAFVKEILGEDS

[8] = target: Mitogen-activated protein kinase 3 (Homo sapiens) (UniProt P27361); experiment: Inhibition of wild type full length human ERK1 (M1 to P397 residues) expressed in bacterial expression system at 10 uM measured by Kinomescan assay; outline: as §1
Cytochrome P450 3A4 = Cytochrome P450 3A4 (Homo sapiens, UniProt P08684); experiment: Inhibition of CYP3A4 (unknown origin); type: ADME
Cytochrome P450 3A4, sequence (P08684 whole entry, the tested form may be a part): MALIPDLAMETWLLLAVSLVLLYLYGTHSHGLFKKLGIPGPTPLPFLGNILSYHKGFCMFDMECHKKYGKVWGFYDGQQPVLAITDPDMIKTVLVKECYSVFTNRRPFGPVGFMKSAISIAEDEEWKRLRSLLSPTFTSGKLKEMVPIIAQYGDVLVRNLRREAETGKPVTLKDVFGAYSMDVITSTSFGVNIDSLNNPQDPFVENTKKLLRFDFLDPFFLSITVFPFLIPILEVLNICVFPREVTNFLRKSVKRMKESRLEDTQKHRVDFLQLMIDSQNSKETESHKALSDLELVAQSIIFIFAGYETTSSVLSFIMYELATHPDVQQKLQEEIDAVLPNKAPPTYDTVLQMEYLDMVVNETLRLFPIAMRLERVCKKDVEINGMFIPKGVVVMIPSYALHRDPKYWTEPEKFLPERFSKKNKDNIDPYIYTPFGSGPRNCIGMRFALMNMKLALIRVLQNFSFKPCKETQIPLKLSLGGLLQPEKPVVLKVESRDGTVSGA

[9] = target: T3, Dual specificity mitogen-activated protein kinase kinase 6 (Homo sapiens) (UniProt P52564); experiment: Inhibition of human wild type partial length MEK6 (K36 to D344 residues) expressed in bacterial expression system at 1 uM measured by Kinomescan assay
T3 sequence (whole entry): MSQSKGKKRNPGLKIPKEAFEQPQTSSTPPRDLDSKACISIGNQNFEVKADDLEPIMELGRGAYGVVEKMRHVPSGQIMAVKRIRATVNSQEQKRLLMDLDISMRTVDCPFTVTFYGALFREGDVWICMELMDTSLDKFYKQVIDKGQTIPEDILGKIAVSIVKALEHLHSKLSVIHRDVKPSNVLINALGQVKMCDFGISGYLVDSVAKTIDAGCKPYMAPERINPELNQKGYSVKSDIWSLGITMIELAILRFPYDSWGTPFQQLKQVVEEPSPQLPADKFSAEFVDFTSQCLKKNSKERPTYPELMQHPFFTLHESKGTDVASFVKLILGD

[10] = Metabolic stability in human liver microsomes assessed as half life by microsome assay; type: ADME
Cytochrome P450 2C9 = Cytochrome P450 2C9 (Homo sapiens, UniProt P11712); experiment: Inhibition of CYP2C9 (unknown origin); type: ADME
[11] = target: T1, Dual specificity mitogen-activated protein kinase kinase 5 (Homo sapiens); experiment: Inhibition of human wild type partial length MEK5 (L98 to P448 residues) expressed in mammalian expression system at 10 uM measured by Kinomescan assay; outline: as §1
[12] = target: T3, Dual specificity mitogen-activated protein kinase kinase 6 (Homo sapiens); experiment: Inhibition of human wild type partial length MEK6 (K36 to D344 residues) expressed in bacterial expression system at 10 uM measured by Kinomescan assay; outline: as §1
[13] = target: Dual specificity mitogen-activated protein kinase kinase 1 (Homo sapiens) (UniProt Q02750); experiment: Inhibition of human MEK1 in human HPAF-II cells assessed as decrease of p42/44 MAPK phosphorylation in presence of U0126 at 10 uM measured after 5 hrs by Westren blot assay; type: cell-based
Dual specificity mitogen-activated protein kinase kinase 1 (Homo sapiens), sequence (Q02750 whole entry): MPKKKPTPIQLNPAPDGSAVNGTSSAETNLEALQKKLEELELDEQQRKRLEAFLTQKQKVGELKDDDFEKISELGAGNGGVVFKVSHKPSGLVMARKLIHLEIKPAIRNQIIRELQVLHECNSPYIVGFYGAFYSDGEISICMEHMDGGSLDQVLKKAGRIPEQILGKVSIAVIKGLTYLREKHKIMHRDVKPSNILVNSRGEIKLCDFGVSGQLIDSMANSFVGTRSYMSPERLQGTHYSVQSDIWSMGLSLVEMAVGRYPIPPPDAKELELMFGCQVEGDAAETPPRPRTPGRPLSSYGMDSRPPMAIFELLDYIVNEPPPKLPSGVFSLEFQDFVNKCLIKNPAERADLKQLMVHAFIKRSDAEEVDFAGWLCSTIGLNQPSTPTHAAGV
Outline: (§4)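 CD18 or MiaPaCa2 cells pretreated with U0126 (1 or 5 μM) for 1 h, then MEK4 inhibitor (10 μM) added for 5 h. Phospho- and total p42/44 MAPK detected by Western blot with HSP90 as loading control. Blots representative of at least three biological replicates.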

Cytochrome P450 3A5 = Cytochrome P450 3A5 (Homo sapiens, UniProt P20815); experiment: Inhibition of CYP3A5 (unknown origin); type: ADME
[14] = target: Mitogen-activated protein kinase 10 (Homo sapiens) (UniProt P53779); experiment: Inhibition of wild type partial length human JNK3 (V28 to Q422 residues) expressed in mammalian expression system at 10 uM measured by Kinomescan assay; outline: as §1
Mitogen-activated protein kinase 10 (Homo sapiens), sequence (P53779 whole entry, the tested form may be a part): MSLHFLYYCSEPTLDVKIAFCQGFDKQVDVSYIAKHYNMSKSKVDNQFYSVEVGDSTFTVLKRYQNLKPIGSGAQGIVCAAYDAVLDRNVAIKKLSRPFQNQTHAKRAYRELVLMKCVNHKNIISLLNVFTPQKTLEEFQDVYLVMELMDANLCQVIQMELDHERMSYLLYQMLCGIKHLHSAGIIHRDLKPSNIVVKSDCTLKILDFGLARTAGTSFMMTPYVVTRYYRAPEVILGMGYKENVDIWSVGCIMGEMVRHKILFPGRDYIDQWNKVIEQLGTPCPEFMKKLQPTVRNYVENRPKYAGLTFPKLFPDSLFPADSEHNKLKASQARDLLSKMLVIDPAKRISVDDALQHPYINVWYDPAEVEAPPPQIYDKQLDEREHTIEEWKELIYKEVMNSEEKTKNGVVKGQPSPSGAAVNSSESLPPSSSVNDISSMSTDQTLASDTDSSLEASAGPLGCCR

MIA PaCa-2 [15] = experiment: Antiproliferative activity against human MIA PaCa-2 cells assessed as inhibition of cell proliferation in presence of […] at 10 uM measured after 72 hrs; type: functional, cell-based
Outline: (§5)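 CD18 or MiaPaCa2 cells (~30,000) treated for 72 h with DMSO, U0126 (1 or 5 μM), MEK4 inhibitor (10 μM), or the combination. Cells trypsinized and counted, with counts normalized to DMSO; two-way ANOVA. Interaction expressed as CDI = AB/(A × B) from the normalized ratios, mean ± SEM of three biological replicates.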

[16] = target: Dual specificity mitogen-activated protein kinase kinase 2 (Homo sapiens) (UniProt P36507); experiment: Inhibition of human MEK2 in human HPAF-II cells assessed as decrease of p42/44 MAPK phosphorylation in presence of U0126 at 10 uM measured after 5 hrs by Westren blot assay; type: cell-based
[17] = target: T2, Dual specificity mitogen-activated protein kinase kinase 3 (Homo sapiens); experiment: Inhibition of human MEK3 in human HEK293T cells assessed as inhibition of anisomycin-induced p38 MAPK phosphorylation at 100 uM measured after 5 hrs by Western blot assay; type: cell-based; outline: as §2
[18] = target: Mitogen-activated protein kinase 9 (Homo sapiens) (UniProt P45984); experiment: Inhibition of wild type full length human JNK2 (M1 to Q382 residues) expressed in mammalian expression system at 10 uM measured by Kinomescan assay; outline: as §1
[19] = target: T4, Dual specificity mitogen-activated protein kinase kinase 7 (Homo sapiens) (UniProt O14733); experiment: Inhibition of human MEK7 in human HEK293T cells assessed as decrease of MEK7 expression in presence of anisomycin at 100 uM measured after 5 hrs by Western blot assay; type: cell-based
T4 sequence (whole entry): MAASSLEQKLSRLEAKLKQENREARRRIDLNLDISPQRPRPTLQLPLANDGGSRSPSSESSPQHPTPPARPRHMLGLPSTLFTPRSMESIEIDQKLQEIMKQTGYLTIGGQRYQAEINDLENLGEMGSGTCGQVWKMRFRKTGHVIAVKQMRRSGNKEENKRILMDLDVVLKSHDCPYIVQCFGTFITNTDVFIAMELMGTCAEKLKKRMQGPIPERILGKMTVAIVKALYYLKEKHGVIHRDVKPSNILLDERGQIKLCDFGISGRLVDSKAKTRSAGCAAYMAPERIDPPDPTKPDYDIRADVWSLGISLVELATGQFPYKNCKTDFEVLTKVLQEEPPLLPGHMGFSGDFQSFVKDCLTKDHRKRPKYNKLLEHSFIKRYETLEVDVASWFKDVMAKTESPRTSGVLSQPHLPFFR
Outline: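 HEK293T cells pretreated with anisomycin (3 μg/mL) for 45 min, then exposed to inhibitor (100 μM) for 5 h. MEK7 levels were read by Western blot with HSP90 as loading control. Blots are representative of at least three biological replicates.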

[20] = target: Dual specificity mitogen-activated protein kinase kinase 2 (Homo sapiens) (UniProt P36507); experiment: Inhibition of human MEK2 in human MIA PaCa-2 cells assessed as decrease of p42/44 MAPK phosphorylation in presence of U0126 at 10 uM measured after 5 hrs by Westren blot assay; type: cell-based; outline: as §4
[21] = target: T4, Dual specificity mitogen-activated protein kinase kinase 7 (Homo sapiens); experiment: Inhibition of human wild type full length MEK7 (M1 to R417 residues) expressed in mammalian expression system at 1 uM measured by Kinomescan assay
HPAF-II [22] = experiment: Antiproliferative activity against human HPAF-II cells assessed as inhibition of cell proliferation in presence of […] at 10 uM measured after 72 hrs; type: functional, cell-based; outline: as §5
[23] = target: Dual specificity mitogen-activated protein kinase kinase 1 (Homo sapiens) (UniProt Q02750); experiment: Inhibition of human MEK1 in human HEK293T cells assessed as reversal of anisomycin-induced decrease of p42/44 MAPK phosphorylation at 100 uM measured after 5 hrs by Western blot assay; type: cell-based; outline: as §2
Cytochrome P450 2D6 = Cytochrome P450 2D6 (Homo sapiens, UniProt P10635); experiment: Inhibition of CYP2D6 (unknown origin); type: ADME
Cytochrome P450 2D6, sequence (P10635 whole entry, the tested form may be a part): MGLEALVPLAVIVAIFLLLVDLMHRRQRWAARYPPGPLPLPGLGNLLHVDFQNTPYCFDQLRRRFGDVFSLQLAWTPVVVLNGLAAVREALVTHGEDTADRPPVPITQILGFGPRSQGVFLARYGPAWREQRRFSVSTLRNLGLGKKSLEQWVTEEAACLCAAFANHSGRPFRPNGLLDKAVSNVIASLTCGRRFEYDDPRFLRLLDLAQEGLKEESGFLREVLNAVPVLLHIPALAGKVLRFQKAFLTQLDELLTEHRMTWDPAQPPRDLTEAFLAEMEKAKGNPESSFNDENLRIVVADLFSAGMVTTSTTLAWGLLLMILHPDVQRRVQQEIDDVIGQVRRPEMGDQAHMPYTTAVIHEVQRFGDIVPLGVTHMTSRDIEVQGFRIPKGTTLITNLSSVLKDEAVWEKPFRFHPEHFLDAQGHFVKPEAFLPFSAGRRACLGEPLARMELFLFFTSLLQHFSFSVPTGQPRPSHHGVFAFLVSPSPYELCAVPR

[24] = target: T4, Dual specificity mitogen-activated protein kinase kinase 7 (Homo sapiens); experiment: Inhibition of human wild type full length MEK7 (M1 to R417 residues) expressed in mammalian expression system at 10 uM measured by Kinomescan assay
Cytochrome P450 1A2 = Cytochrome P450 1A2 (Homo sapiens, UniProt P05177); experiment: Inhibition of CYP1A2 (unknown origin); type: ADME
Cytochrome P450 1A2, sequence (P05177 whole entry): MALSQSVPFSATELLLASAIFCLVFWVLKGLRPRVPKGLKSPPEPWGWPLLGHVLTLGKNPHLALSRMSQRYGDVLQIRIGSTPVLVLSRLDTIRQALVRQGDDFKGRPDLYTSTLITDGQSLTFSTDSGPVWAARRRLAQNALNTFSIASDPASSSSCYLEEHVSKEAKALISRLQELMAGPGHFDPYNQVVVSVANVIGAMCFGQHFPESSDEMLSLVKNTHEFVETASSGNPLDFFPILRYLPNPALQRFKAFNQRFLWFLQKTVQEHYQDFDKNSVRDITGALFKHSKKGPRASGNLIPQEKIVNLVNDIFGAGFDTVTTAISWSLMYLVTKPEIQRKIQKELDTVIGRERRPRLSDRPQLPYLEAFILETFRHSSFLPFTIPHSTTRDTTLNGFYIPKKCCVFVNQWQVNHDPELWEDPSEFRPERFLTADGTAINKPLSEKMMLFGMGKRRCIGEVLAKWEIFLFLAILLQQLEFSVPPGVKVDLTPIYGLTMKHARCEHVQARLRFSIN

[25] = target: T2, Dual specificity mitogen-activated protein kinase kinase 3 (Homo sapiens); experiment: Inhibition of human wild type full length MEK3 (M1 to S318) expressed in mammalian expression system at 10 uM measured by Kinomescan assay; outline: as §1
HPAF-II [26] = experiment: Antiproliferative activity against human HPAF-II cells assessed as inhibition of cell proliferation measured after 72 hrs; type: functional, cell-based; outline: as §3
[27] = target: Dual specificity mitogen-activated protein kinase kinase 1 (Homo sapiens) (UniProt Q02750); experiment: Inhibition of human MEK1 in human MIA PaCa-2 cells assessed as decrease of p42/44 MAPK phosphorylation in presence of U0126 at 10 uM measured after 5 hrs by Westren blot assay; type: cell-based; outline: as §4
Cytochrome P450 2C19 = Cytochrome P450 2C19 (Homo sapiens, UniProt P33261); experiment: Inhibition of CYP2C19 (unknown origin); type: ADME
Cytochrome P450 2C19, sequence (P33261 whole entry): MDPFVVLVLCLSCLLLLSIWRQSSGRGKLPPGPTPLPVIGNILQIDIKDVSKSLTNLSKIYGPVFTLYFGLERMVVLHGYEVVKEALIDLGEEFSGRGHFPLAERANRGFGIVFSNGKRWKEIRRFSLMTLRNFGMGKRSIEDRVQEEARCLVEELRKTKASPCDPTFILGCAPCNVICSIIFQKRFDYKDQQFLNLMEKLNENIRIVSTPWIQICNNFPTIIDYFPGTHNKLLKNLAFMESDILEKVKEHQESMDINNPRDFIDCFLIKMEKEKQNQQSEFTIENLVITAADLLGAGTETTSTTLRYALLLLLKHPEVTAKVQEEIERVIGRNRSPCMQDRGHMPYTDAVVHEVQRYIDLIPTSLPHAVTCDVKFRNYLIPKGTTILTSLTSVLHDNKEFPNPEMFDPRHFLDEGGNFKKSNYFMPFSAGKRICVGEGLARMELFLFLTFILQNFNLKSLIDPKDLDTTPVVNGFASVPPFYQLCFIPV

[28] = target: T3, Dual specificity mitogen-activated protein kinase kinase 6 (Homo sapiens); experiment: Inhibition of human MEK6 in human HEK293T cells assessed as inhibition of anisomycin-induced p38 MAPK phosphorylation at 100 uM measured after 5 hrs by Western blot assay; type: cell-based; outline: as §2

- inhibition [1]: inactive
- inhibition [2]: Active
- inhibition [3]: inactive
- inhibition [4]: Active
- inhibition [5]: 87%
- inhibition [7]: 86%
- inhibition [8]: inactive
- inhibition (INH) (Cytochrome P450 3A4): Not Active
- inhibition [9]: 48%
- half-life [10]: > 3.08 h
- inhibition (INH) (Cytochrome P450 2C9): Active
- inhibition [11]: 99%
- inhibition [12]: 97%
- inhibition [13]: Active
- inhibition (INH) (Cytochrome P450 3A5): Not Active
- inhibition [14]: Active
- inhibition [16]: Active
- inhibition [17]: inactive
- inhibition [18]: Active
- inhibition [19]: inactive
- inhibition [20]: Active
- inhibition [21]: 74%
- inhibition [23]: Active
- inhibition (INH) (Cytochrome P450 2D6): Active
- inhibition [24]: 99%
- inhibition (INH) (Cytochrome P450 1A2): Active
- inhibition [25]: 99%
- inhibition [27]: Active
- inhibition (INH) (Cytochrome P450 2C19): Active
- inhibition [28]: inactive
Compound: NC(=O)c1ccc(NS(=O)(=O)c2cccc(-c3n[nH]c4cc(F)ccc34)c2)cc1
- Activity (MIA PaCa-2 [6]): Active
- Activity (MIA PaCa-2 [15]): Active
- Activity (HPAF-II [22]): Active
- Activity (HPAF-II [26]): Active
